These results are taken from ChEMBL document CHEMBL1772952 (J Med Chem, 2011).

SMILES strings stand for the structures. The source made the active and inactive calls. The calls are words filed in the database; no cut-off is given here.

Assay [1] deals with Rattus norvegicus. Description: Antidepressant activity in […] Sprague-Dawley rat assessed as reduction of immobility time at 15 mg/kg, ip administered 30 mins before test by forced swimming test. Also on record: dose 15 mg/kg. The format is functional, organism-based. The essentials: (§1)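 Male Sprague-Dawley rats (200–225 g), drug-naive and used once. Forced swim test: 15 min pretest swim in a water-filled glass cylinder (depth 22 cm, 24–25 °C). Drug or vehicle (10% β-hydroxypropyl cyclodextrin) was given i.p. 15 min after the pretest and again before the 5 min test swim 24 h later. Immobility was scored from video by a blinded rater.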

For assay [2], the species on record is Rattus norvegicus. Description: Selectivity ratio of Ki for DAT in rat striatum to Ki for NET in rat cerebral cortex. In kind it is tissue-based. Put shortly:
(§2)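 Ratio of Ki values from [3H]substrate uptake inhibition: [3H]dopamine for DAT in rat striatum, and [3H]serotonin for SERT or [3H]norepinephrine for NET in rat cerebral cortex. Each Ki came from an IC50 fitted over at least five triplicate concentrations, converted by Cheng-Prusoff.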

Assay [3] is filed under the species Rattus norvegicus. Description: Selectivity ratio of Ki for DAT in rat striatum to Ki for SERT in rat cerebral cortex. In kind it is tissue-based. Put shortly:
as §2

Assay [4] concerns the target Sodium-dependent dopamine transporter (Rattus norvegicus, UniProt P23977). Description: Inhibition of DAT in rat striatum assessed as [3H]dopamine accumulation. In kind it is tissue-based. Put shortly: (§3)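 Uptake of [3H]dopamine (DAT, rat striatum) or [3H]serotonin (SERT, rat cerebral cortex) was measured with at least five triplicate concentrations spaced around the IC50. IC50 came from nonlinear curve fitting and was converted to Ki by Cheng-Prusoff. Values are mean ± SEM of 3–8 independent experiments.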

The species named for assay [5] is Rattus norvegicus. Description: Selectivity ratio of Ki for SERT in rat cerebral cortex to Ki for NET in rat cerebral cortex. In kind it is tissue-based. Put shortly: as §2
Assay [6] can be described thus: Inhibition of NET in rat cerebral cortex assessed as [3H]norepinephrine accumulation. The format is tissue-based. The essentials:
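Rat cerebral cortex tissue; uptake of [3H]norepinephrine via NET measured. At least five concentrations per compound, each in triplicate, spaced evenly around the IC50. IC50 obtained by nonlinear curve fitting, then converted to Ki by Cheng-Prusoff. Values are mean ± SEM of three to eight independent experiments.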

Assay [7] addresses Sodium-dependent serotonin transporter (Rattus norvegicus, UniProt P31652). Description: Inhibition of SERT in rat cerebral cortex assessed as [3H]serotonin accumulation. The format is tissue-based. Put shortly: as §3
Assay [8] concerns Rattus norvegicus. Description: Antidepressant activity in […] Sprague-Dawley rat assessed as reduction of immobility time at 10 mg/kg, ip administered 1 hr before test by forced swimming test. In kind it is functional, organism-based. Also on record: dose 10 mg/kg. Put shortly:
as §1

Sodium-dependent serotonin transporter, sequence (P31652 whole entry): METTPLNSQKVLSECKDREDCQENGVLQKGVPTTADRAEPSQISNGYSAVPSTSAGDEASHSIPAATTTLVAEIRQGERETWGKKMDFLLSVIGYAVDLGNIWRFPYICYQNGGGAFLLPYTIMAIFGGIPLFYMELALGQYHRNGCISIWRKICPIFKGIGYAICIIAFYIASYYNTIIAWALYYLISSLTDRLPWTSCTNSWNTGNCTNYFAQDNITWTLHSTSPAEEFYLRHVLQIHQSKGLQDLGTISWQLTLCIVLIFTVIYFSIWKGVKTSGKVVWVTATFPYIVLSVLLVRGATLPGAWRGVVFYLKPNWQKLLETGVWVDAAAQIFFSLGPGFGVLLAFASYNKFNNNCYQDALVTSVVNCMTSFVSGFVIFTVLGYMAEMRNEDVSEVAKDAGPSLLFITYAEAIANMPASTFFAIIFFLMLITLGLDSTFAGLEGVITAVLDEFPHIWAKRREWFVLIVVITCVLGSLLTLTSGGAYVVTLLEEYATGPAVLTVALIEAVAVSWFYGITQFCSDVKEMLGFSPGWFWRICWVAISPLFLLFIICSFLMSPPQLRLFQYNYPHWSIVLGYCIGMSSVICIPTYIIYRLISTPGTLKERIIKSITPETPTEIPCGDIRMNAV
Sodium-dependent dopamine transporter, sequence (P23977 whole entry): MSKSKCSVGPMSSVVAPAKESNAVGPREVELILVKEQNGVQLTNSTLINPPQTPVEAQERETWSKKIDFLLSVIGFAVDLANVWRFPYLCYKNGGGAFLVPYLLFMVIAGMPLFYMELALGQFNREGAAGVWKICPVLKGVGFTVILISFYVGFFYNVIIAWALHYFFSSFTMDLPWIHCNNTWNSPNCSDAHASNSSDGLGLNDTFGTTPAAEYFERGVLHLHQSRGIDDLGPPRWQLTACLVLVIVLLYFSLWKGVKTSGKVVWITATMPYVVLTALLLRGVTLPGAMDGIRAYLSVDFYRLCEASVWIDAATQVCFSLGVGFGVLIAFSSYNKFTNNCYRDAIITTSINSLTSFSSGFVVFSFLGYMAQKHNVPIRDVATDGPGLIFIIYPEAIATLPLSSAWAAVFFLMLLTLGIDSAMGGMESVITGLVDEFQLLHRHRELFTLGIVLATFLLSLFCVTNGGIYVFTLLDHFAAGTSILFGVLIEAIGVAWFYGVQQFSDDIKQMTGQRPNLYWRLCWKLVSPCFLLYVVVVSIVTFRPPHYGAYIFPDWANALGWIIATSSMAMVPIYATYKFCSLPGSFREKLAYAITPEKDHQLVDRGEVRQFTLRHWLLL

Consider `CN(C)CCCN1c2ccccc2CCc2ccccc21`, for which the result in assay [1] was Active.

Take `O[C@@H](CN[C@H]1CC[C@@H](C(c2ccccc2)c2ccccc2)OC1)c1ccc(F)cc1`: the results for the Ratio Ki in assay [2], in assay [3] and in assay [5] were 0.13, 0.06 and 2.09, respectively. Besides, the Ki – broadly, a measure of affinity in units of concentration, obtained from inhibition or displacement – in assay [4] stood at 71.8 nM; in assay [6], 546 nM; in assay [7], 1140 nM.

Take `COc1cccc([C@H](O)CN[C@H]2CC[C@@H](C(c3ccccc3)c3ccccc3)OC2)c1`: the Ratio Ki was determined as 0.46 in assay [2], 0.21 in assay [3] and 2.16 in assay [5]. Also, the Ki in assay [4] was 137 nM; in assay [6], 299 nM; in assay [7], 646 nM.

For `c1ccc(C(c2ccccc2)[C@@H]2CC[C@H](NCc3cccs3)CO2)cc1`, the Ratio Ki turned out to be 0.88 in assay [2], 0.22 in assay [3] and 3.94 in assay [5]. Besides, the Ki came out at 41.4 nM in assay [4], 47.2 nM in assay [6] and 186 nM in assay [7].

Take `c1ccc(C(c2ccccc2)[C@@H]2CC[C@H](NCc3ccc[nH]3)CO2)cc1`: the Ratio Ki in assay [2] is 1.09; in assay [3] it was 0.31; in assay [5] it was 3.56. Besides, the Ki in assay [4] stood at 43.2 nM; in assay [6], 39.6 nM; in assay [7], 141 nM.

Take `c1ccc(C(c2ccccc2)[C@@H]2CC[C@H](NCc3cccnc3)CO2)cc1`: the Ratio Ki was 0.41 in assay [2], 0.95 in assay [3] and 0.43 in assay [5]. For the same compound, the inhibition constant Ki in assay [4] is 145 nM; in assay [6] it was 353 nM; in assay [7], 152 nM.

`O[C@@H](CN[C@H]1CC[C@@H](C(c2ccccc2)c2ccccc2)OC1)c1ccccc1`: the Ratio Ki in assay [2] was determined as 0.9; in assay [3], 0.15; in assay [5], 5.78. Moreover, the Ki came out at 145 nM in assay [4], 162 nM in assay [6] and 936 nM in assay [7].

Consider `c1ccc(C(c2ccccc2)[C@@H]2CC[C@H](NCc3ccncc3)CO2)cc1`, for which the values for the Ratio Ki in assay [2], in assay [3] and in assay [5] were 0.06, 0.03 and 1.92, respectively. For the same compound, the Ki came out at 28.3 nM in assay [4], 462 nM in assay [6] and 889 nM in assay [7].

As to `Oc1cccc(CN[C@H]2CC[C@@H](C(c3ccccc3)c3ccccc3)OC2)c1`, the Ratio Ki in assay [2] is 0.81; in assay [3], 0.78; in assay [5] it was 1.04. The Ki in assay [4] was 31.3 nM; in assay [6], 38.5 nM; in assay [7], 40.1 nM. For the same compound, in assay [8], the outcome was Active.

Take `COc1ccc(CN[C@H]2CC[C@@H](C(c3ccccc3)c3ccccc3)OC2)cc1`: the figures for the Ki in assay [4] and in assay [6] were 15.9 nM and 29.3 nM, respectively.

Consider `O[C@H](CN[C@H]1CC[C@@H](C(c2ccccc2)c2ccccc2)OC1)c1ccc(F)cc1`, for which the Ratio Ki in assay [2] turned out to be 0.48; in assay [3] it was 0.13; in assay [5] it was 3.72. In addition, the Ki was found to be 106 nM in assay [4], 222 nM in assay [6] and 825 nM in assay [7].

As to `COc1cccc([C@@H](O)CN[C@H]2CC[C@@H](C(c3ccccc3)c3ccccc3)OC2)c1`, the figures for the Ratio Ki in assay [2], in assay [3] and in assay [5] were 0.29, 0.11 and 2.55, respectively. Also, the Ki in assay [4] was found to be 125 nM; in assay [6] it was 429 nM; in assay [7] it was 1090 nM.

As for `O[C@H](CN[C@H]1CC[C@@H](C(c2ccccc2)c2ccccc2)OC1)c1ccccc1`, the Ratio Ki in assay [2] is 0.18; in assay [3], 0.07; in assay [5] it was 2.67. For the same compound, the Ki in assay [4] was 54 nM; in assay [6], 298 nM; in assay [7], 796 nM.

For `Oc1ccccc1CN[C@H]1CC[C@@H](C(c2ccccc2)c2ccccc2)OC1`, the Ratio Ki came to 1.25 in assay [2], 0.45 in assay [3] and 2.75 in assay [5]. In addition, the Ki was 200 nM in assay [4], 160 nM in assay [6] and 440 nM in assay [7].

Consider `O[C@@H]1C[C@@H](C(c2ccccc2)c2ccccc2)OC[C@H]1NCc1ccc2[nH]ccc2c1` (single isomer, unassigned), for which the Ki in assay [4] came out at 85.2 nM.

On to `c1ccc(C(c2ccccc2)[C@@H]2CC[C@H](NCc3cccc4ccccc34)CO2)cc1`, for which the Ratio Ki in assay [2] came out at 2.04; in assay [3] it was 5.33; in assay [5] it was 0.38. Also, the inhibition constant Ki was found to be 473 nM in assay [4], 232 nM in assay [6] and 88.8 nM in assay [7].

Regarding `c1ccc(C(c2ccccc2)[C@@H]2CC[C@H](NCc3ccco3)CO2)cc1`, the Ratio Ki in assay [2] was 1.84; in assay [3] it was 0.96; in assay [5] it was 1.92. In addition, the results for the Ki in assay [4], in assay [6] and in assay [7] were 110 nM, 59.8 nM and 115 nM, respectively.

On to `Oc1ccc(CN[C@H]2CC[C@@H](C(c3ccccc3)c3ccccc3)OC2)cc1`, for which the Ki in assay [4] was found to be 42 nM; in assay [7], 29.1 nM.

`c1ccc(C(c2ccccc2)[C@@H]2CC[C@H](NCc3ccccn3)CO2)cc1`: the Ratio Ki is 0.41 in assay [2], 0.43 in assay [3] and 0.96 in assay [5]. Further, the inhibition constant Ki in assay [4] worked out at 209 nM; in assay [7], 483 nM.
